Test results reported in the RNAGym collection of RNA variant scans (doi:10.1126/science.aae0568).
This sample holds only a part of the variants without activity.

B1: tRNA (parent)
chain: GUUCCGUUGGCGUAAUGGUAACGCGUCUCCCUCCUAAGGAGAAGACUGCGGGUUCGAGUCCCGUACGGAACG

Variants of: B1
Assay: yeast fitness relative to wild type (ratio to wild type); higher = fitter; tRNA-Arg(CCU), competitive growth, 37 C, YPD
Outline: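 Changes in genotype frequencies gave Darwinian fitness relative to wild type. Frequencies were read by 100-nucleotide paired-end sequencing of gene amplicons before and after pooled Saccharomyces cerevisiae strains, carrying tRNA-Arg(CCU) gene variants at the native locus, were competed in YPD at 37°C for 24 hours in six replicates. A genotype was kept only with ≥ 100 starting reads, and estimates < 0.5 were set to 0.5.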

Variant	yeast fitness
G41C G48A C66A	0.583
A40U A57C G67A A69U	≤ 0.5
G41A C55A U59A	0.613
G41A C60A	0.667
A42C G51C	0.553
A42C C61G	0.721
A40U A43C G68A	0.605
A40G C49U A65C	0.941
A40U A45U G48A C55U C66U	≤ 0.5
A42C C55U C66U	0.504
A42C G48A C62U	1.03
G41C C46A	0.982
G41A C60G A65G G68A	≤ 0.5
A42C A70C	1.02
A42C A70G	0.87
G41A C46U C49A	≤ 0.5
G41C C60U G67A	≤ 0.5
G41A G48A	0.944
G41C C60G G68A	≤ 0.5
G41A C61G C66U	≤ 0.5
A40G G50A U54A	0.552
G41A C49U C60G A65G	0.635
A42C A45C G48A G58A C61U A70G	≤ 0.5
G41A A45U G56C	0.546

Variant	yeast fitness
G41A G50A	0.807
A42G A45U G50C	≤ 0.5
A40G C49G U53C A57C A69U	≤ 0.5
G41A U59A A65C G67U	≤ 0.5
G41A C55G	0.605
G41A C55U	0.885
A42G A45U C66U	0.684
G41A G56C G63A U64C G67C	≤ 0.5
A42C A43C C49U A70C	0.585
A40G C61U U64G A69U	≤ 0.5
A40U C55U A65C	≤ 0.5
G41A U47C C62U	≤ 0.5
A42G A43U U54A	≤ 0.5
A40U U47C	0.869
A40U A69U A70C	0.725
G41A U47A A70G	0.571
A42C A57G	0.749
G41A C60G A70G	0.542
A40G C62U A69C	0.725
A40U A57G U64G	≤ 0.5
A40G A69C	0.861
A42C G51A A65U G68A	≤ 0.5
G41A A43C	0.843
G41A A43U	0.788

Variant	yeast fitness
G41A A65G A70G	0.63
G41C A45U C55U	≤ 0.5
A42C G67C A70U	0.505
G41C C55A C66U A69C	≤ 0.5
G41A C49A	0.663
G41A C49G	0.655
G41A C49U	0.921
G41C G51A	0.844
A40U A42U C49G G51A C66A G68C	≤ 0.5
A40U C49A	0.638
A40U C49U	0.856
A40U C49G	0.811
A40U A43C U53C G68A	≤ 0.5
A40G C46G C60U	≤ 0.5
G41C C55G C66G	≤ 0.5
A40G C46A G68C	0.633
A42C U47G C49U	≤ 0.5
G41A U53A C61A G68C	0.584
A40U C49G G56C A69C	≤ 0.5
A40U A42C A45U U47C A65G	≤ 0.5
G41C C55A A69C	0.529
A42C A45C G52C A69U	≤ 0.5
G41C A42U U64C	0.82
A42C C46G G52A	≤ 0.5

Variant	yeast fitness
A40U A43C A69U	0.851
A42C G58C	0.975
A42C A45C	0.854
A40G G50C	0.649
G41C C66U	0.83
A40G A70U	0.891
A40G A70G	1.09
A42C U47A G52A	≤ 0.5
A40U A43U A70U	0.664
A42C A57G C61U	≤ 0.5
A40G G41A	0.825
A40U A57G	0.881
A40U A57C	0.744
G41C A42G G51A G68C	≤ 0.5
A42C C49A G67C	≤ 0.5
G41A A57U	0.759
G41A A57G	0.828
A42C G67C	0.829
A42C G67U	0.811
A40G G67A	0.754
A40G G67C	0.956
A40G C46G	0.998
A40G C46U	0.918
G41A A65U	0.722

Variant	yeast fitness
G41A A65G	0.934
G41C A69C	0.858
G41C A69U	0.813
G41A C46A U47C	1.06
A42C C66A	0.688
A42C C66G	0.684
G41A G44C	0.671
A40U G51A	0.777
G41A G51A A70C	0.542
A40U A45U U53C	0.684
G41C G50C C60U	≤ 0.5
A40U A42C	0.752
G41A C61G	0.685
A40G G52A U53A C66U	≤ 0.5
G41A A57C C62A	≤ 0.5
A40G U53C C61A C62G	≤ 0.5
A42C A43C C60G C61G C62U	≤ 0.5
A42G A43U U47G C61G G67A	≤ 0.5
G41A U64C A65C	≤ 0.5
A40U A42C G67A	0.534
A40G G44A A45U C49U	≤ 0.5
G41C A70C	0.858
G41C A70U	0.88
G41C A70G	0.829

Variant	yeast fitness
A40U U54C A70U	0.695
A42C C49G	0.759
A42C C49A	0.62
A40U G56A	0.843
G41A C60G C61G C62U	0.682
A42C G63U	0.72
A42C G63A	0.818
A40U A42C C55U C62U	≤ 0.5
A40G G58A A70C	0.593
A40G G58A A70U	0.61
A42C C46G A65U G67C	≤ 0.5
A42G A69G	0.749
G41C A43G	0.898
G41C A43U	0.957
A42G A57C U59C C61U	≤ 0.5
A40G C60G G63C	≤ 0.5
A42C A65U C66U	0.558
A40G G50A C61G	0.584
G41A G51C	≤ 0.5
G41A G51A	0.664
A42C C46G G67C	0.612
A42C A43U	0.779
A42C A43C	1.02
A42C A43G	0.885

Variant	yeast fitness
A40U G67C	0.755
A40U C46U	1.08
G41A C66G	0.625
A40U A45U G63A	0.689
G41A A42C G50C A70G	0.621
A42C G48C	0.763
A42C G48A	1.07
G41A A43U G63A	≤ 0.5
G41C C49G	0.702
G41C C49U	0.894
A40U U47A G58A	≤ 0.5
A40U U47A G58C	0.579
G41A U64C	1.07
G41A U54C	0.814
G41C U47C	0.937
G41C U47A	0.654
A40U A45U A57U	0.611
G41C U59C	0.933
G41C U64A	0.67
G41C U64C	0.896
A42G A45G C46U	0.726
G41A G67A	0.663
A42G A45C G48C C66U	≤ 0.5
